Laboratory results reported in ChEMBL document CHEMBL4014327 (J Med Chem, 2017).

Assays:
[1] = Half life in Wistar Han rat at 1 mg/kg, iv administered as single dose; format: ADME, organism-based; conditions: in vivo
[2] = molecular target: Casein kinase I isoform gamma-2 (Homo sapiens) (UniProt P78368); experiment: Inhibition of CK1gamma2 in human THP1 cell lysate at 200 nM
Cytochrome P450 2C19 = Cytochrome P450 2C19 (Homo sapiens, UniProt P33261); experiment: Time dependent inhibition of CYP2C19 in human liver microsomes at 100 uM; format: ADME
Outline: (§1)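 Time-dependent inhibition assessed in pooled human liver microsomes with probe substrates, test compound at 100 μM.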

CYP1A2 = CYP1A2 (Homo sapiens, UniProt P05177); experiment: Inhibition of CYP1A2 in human liver microsomes at 3 uM; format: ADME
Chain of CYP1A2 (P05177 whole entry): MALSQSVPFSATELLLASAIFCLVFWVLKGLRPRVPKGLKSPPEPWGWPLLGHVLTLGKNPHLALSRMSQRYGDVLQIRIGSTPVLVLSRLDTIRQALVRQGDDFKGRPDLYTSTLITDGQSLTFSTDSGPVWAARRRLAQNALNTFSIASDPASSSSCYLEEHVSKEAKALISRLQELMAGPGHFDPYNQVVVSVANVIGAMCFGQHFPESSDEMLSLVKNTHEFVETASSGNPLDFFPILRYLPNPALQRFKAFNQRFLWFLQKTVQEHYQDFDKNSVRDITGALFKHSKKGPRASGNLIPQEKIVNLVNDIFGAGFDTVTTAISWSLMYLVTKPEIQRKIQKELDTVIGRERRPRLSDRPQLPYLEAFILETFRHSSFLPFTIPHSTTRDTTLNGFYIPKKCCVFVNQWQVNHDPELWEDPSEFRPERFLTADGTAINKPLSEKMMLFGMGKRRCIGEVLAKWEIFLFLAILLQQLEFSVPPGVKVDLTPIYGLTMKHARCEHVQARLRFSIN

Cytochrome P450 2C9 = Cytochrome P450 2C9 (Homo sapiens, UniProt P11712); experiment: Time dependent inhibition of CYP2C9 in human liver microsomes at 100 uM; format: ADME; outline: as §1
Plasma [3] = experiment: Free plasma concentration in Sprague-Dawley rat LPS model at 0.3 mg/kg, po after 2.5 hrs; format: ADME, organism-based; conditions: in vivo
Outline: (§2)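 Male Sprague−Dawley rats, 6−8 weeks old, n = 6−9 per group. Dosed orally at 0.3, 1, 3 or 30 mg/kg in 0.5% methylcellulose/2% Tween 80 in water. Ultrapure LPS 0.01 mg/kg iv given 1 h after dosing. Plasma exposure taken 2.5 h after oral dosing and reported as free concentration using fraction unbound in rat plasma.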

[4] = Volume of distribution at steady state in cynomolgus monkey at 1 mg/kg, iv administered as single dose; format: ADME, organism-based, Macaca fascicularis; conditions: in vivo, read-out: Vdss
Outline: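 Single-dose pharmacokinetic study in male animals, with iv and separate oral administration. Steady-state volume of distribution was derived from plasma concentrations after the iv dose.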

[5] = Half life in Beagle dog at 5 mg/kg, po administered as single dose; format: ADME, organism-based, Canis lupus familiaris; conditions: in vivo
Rattus norvegicus [6] = experiment: Plasma clearance in Wistar Han rat at 1 mg/kg, iv administered as single dose; format: ADME, organism-based; conditions: in vivo
Rattus norvegicus [7] = experiment: Inhibition of LPS induced TNFalpha secretion in po dosed Sprague-Dawley rat assessed as decrease in TNFalpha level in serum pretreated for 1 hr followed by LPS challenge measured after 1.5 hrs relative to control; format: functional, organism-based
Outline: (§3)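 Male Sprague-Dawley rats, 6-8 weeks old, n = 6-9 per group. Test article was given orally at 0.3, 1, 3 or 30 mg/kg as a solution or suspension in 0.5% methylcellulose and 2% Tween 80 in water; controls received vehicle alone. Ultrapure LPS (0.01 mg/kg) was given iv 1 h later. Blood was drawn 1.5 h after challenge, and serum TNF was measured by MSD.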

Cytochrome P450 2B6 = Cytochrome P450 2B6 (Homo sapiens, UniProt P20813); experiment: Time dependent inhibition of CYP2B6 in human liver microsomes at 100 uM; format: ADME; outline: as §1
Chain of Cytochrome P450 2B6 (P20813 whole entry): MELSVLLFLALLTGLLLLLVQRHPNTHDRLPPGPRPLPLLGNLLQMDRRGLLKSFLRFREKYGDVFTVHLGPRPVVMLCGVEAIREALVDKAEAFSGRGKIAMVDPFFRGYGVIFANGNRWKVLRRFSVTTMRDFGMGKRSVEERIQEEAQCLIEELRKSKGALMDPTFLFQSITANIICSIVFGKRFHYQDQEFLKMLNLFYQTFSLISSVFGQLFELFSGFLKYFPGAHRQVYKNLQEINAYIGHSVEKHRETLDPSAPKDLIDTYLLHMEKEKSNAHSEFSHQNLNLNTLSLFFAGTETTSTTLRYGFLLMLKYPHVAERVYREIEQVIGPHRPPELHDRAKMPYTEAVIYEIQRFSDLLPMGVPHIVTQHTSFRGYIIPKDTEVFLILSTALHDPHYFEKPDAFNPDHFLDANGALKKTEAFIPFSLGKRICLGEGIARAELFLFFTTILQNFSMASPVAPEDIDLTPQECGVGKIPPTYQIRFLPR

[8] = molecular target: Vascular endothelial growth factor receptor 2 (Homo sapiens, UniProt P35968); experiment: Inhibition of human recombinant VEGFR2 at 10 uM using CAGAGAIETDKEYYTVKD as substrate after 60 mins by Lance method
[9] = molecular target: Phosphatidylinositol 5-phosphate 4-kinase type-2 gamma (Homo sapiens) (UniProt Q8TBX8); experiment: Inhibition of PIPK2C in human THP1 cell lysate at 200 nM
Chain of Phosphatidylinositol 5-phosphate 4-kinase type-2 gamma (Homo sapiens) (Q8TBX8 whole entry, canonical isoform): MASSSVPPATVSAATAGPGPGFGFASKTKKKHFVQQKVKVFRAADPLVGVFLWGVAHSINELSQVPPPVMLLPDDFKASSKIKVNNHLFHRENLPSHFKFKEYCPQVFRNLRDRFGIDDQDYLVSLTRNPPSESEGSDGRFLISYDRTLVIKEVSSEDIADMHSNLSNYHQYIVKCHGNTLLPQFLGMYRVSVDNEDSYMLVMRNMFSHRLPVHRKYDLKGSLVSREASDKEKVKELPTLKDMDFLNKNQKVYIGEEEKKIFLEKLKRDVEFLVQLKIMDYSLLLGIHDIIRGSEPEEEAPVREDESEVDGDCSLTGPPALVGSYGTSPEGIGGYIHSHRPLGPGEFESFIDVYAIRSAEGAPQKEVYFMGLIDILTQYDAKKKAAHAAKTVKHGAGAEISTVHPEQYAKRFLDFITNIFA

[10] = molecular target: Casein kinase I isoform gamma-1 (Homo sapiens) (UniProt Q9HCP0); experiment: Inhibition of recombinant human full length GST-tagged CK1gamma1 expressed in baculovirus at 200 nM
Chain of Casein kinase I isoform gamma-1 (Homo sapiens) (Q9HCP0 whole entry, looked up, canonical isoform): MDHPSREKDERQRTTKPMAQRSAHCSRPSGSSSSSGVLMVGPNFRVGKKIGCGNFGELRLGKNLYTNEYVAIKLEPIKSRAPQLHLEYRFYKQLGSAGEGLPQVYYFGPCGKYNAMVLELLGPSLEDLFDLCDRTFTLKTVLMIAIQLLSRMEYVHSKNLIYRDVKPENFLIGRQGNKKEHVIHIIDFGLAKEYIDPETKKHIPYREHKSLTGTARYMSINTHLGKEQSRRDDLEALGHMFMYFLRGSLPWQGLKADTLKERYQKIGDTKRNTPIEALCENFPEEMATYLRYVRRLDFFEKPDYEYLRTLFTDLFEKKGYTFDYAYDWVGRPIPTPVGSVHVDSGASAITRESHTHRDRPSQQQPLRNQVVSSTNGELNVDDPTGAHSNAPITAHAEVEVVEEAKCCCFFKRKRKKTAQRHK

Plasma [11] = experiment: Free plasma concentration in Sprague-Dawley rat LPS model at 30 mg/kg, po after 2.5 hrs; format: ADME, organism-based; conditions: in vivo; outline: as §2
[12] = molecular target: T1, Interleukin-1 receptor-associated kinase 4 (Homo sapiens) (UniProt Q9NWZ3); experiment: Inhibition of IRAK4 in human THP1 cell lysate at 200 nM
T1 sequence (whole entry): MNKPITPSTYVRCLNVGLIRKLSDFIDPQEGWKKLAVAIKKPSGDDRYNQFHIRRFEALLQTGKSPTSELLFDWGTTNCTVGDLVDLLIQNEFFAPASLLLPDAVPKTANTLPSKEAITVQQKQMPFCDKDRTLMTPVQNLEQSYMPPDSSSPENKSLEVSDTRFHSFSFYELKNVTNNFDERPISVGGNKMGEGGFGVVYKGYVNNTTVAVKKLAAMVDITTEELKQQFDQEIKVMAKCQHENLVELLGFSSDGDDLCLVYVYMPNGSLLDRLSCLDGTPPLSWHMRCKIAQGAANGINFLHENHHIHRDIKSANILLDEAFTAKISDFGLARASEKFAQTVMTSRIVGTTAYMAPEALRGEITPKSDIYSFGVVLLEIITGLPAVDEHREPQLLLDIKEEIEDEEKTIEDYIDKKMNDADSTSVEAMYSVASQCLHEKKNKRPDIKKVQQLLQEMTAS

[13] = Oral bioavailability in cynomolgus monkey at 5 mg/kg administered as single dose; format: ADME, organism-based, Macaca fascicularis; conditions: in vivo
[14] = molecular target: Leucine-rich repeat serine/threonine-protein kinase 2 (Homo sapiens) (UniProt Q5S007); experiment: Inhibition of recombinant human GST-tagged LRRK2 expressed in baculovirus at 200 nM
Chain of Leucine-rich repeat serine/threonine-protein kinase 2 (Homo sapiens) (Q5S007 whole entry): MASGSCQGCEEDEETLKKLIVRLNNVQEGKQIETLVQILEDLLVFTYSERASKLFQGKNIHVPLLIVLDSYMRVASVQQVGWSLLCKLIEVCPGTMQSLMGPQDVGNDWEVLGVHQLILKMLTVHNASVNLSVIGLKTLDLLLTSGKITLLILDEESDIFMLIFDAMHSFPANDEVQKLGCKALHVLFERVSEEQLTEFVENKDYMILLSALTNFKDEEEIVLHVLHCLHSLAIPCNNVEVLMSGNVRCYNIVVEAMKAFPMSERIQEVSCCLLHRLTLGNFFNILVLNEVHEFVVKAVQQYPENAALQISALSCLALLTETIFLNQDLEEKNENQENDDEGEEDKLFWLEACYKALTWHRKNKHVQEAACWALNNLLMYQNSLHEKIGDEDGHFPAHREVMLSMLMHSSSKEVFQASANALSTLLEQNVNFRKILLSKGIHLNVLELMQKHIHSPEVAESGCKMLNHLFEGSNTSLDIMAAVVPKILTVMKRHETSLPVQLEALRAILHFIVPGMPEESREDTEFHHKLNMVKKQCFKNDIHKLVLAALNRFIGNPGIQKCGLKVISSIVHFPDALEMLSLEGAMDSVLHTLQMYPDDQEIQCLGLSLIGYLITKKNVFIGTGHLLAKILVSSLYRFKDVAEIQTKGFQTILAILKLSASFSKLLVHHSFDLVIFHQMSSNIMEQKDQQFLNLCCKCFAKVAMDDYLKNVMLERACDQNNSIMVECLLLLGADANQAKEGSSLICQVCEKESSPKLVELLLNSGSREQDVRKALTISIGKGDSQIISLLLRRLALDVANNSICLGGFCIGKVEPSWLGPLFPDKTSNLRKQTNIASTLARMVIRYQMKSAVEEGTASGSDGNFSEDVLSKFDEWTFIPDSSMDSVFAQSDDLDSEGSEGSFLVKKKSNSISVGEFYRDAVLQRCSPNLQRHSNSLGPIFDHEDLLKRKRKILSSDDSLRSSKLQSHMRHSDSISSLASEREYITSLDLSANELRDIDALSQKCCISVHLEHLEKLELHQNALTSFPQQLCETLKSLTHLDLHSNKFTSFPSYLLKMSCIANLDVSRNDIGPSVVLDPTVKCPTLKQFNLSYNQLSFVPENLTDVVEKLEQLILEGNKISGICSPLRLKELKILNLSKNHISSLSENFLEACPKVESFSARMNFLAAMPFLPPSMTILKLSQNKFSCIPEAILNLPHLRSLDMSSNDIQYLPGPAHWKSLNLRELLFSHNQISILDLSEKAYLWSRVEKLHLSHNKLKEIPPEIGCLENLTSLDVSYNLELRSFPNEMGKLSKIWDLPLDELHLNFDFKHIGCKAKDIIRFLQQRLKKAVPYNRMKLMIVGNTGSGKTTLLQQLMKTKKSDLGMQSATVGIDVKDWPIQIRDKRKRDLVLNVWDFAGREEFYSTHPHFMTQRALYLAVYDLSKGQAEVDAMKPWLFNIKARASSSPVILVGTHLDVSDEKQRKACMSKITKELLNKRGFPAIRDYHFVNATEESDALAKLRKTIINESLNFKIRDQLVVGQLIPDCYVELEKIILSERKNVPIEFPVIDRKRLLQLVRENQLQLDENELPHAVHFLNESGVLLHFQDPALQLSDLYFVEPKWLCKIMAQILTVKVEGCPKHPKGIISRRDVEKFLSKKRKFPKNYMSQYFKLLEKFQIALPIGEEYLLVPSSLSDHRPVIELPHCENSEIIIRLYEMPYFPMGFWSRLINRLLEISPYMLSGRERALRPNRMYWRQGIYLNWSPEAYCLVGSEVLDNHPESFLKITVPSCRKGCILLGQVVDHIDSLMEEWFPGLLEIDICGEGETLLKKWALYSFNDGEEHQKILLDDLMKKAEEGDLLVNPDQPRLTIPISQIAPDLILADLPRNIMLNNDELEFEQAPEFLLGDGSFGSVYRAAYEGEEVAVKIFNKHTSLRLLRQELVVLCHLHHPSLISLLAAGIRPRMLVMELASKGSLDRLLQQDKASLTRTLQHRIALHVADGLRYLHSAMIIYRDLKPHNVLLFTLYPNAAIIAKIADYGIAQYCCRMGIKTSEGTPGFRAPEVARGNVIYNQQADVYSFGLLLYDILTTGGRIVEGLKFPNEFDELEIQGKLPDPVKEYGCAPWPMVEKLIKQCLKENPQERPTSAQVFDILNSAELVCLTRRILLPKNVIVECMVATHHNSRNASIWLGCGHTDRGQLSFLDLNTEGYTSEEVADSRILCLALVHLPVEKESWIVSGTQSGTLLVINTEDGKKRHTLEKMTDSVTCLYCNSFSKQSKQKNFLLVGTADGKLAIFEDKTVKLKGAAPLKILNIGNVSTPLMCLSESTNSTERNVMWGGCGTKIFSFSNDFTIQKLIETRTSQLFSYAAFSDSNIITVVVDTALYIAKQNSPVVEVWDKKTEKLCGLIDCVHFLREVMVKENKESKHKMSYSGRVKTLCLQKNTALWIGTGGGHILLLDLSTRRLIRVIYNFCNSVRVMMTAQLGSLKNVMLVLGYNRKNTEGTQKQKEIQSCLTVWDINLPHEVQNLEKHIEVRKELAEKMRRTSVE

[15] = Half life in Beagle dog at 1 mg/kg, iv administered as single dose; format: ADME, organism-based, Canis lupus familiaris; conditions: in vivo
Rattus norvegicus [16] = experiment: Inhibition of LPS induced TNFalpha secretion in Sprague-Dawley rat assessed as decrease in TNFalpha level in serum at 30 mg/kg, po pretreated for 1 hr followed by LPS challenge measured after 1.5 hrs relative to control; format: functional; outline: as §3
[17] = Fraction unbound in rat plasma; format: ADME, cell-free
Outline: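 Fraction unbound in plasma measured by equilibrium dialysis.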

Cytochrome P450 2D6 = Cytochrome P450 2D6 (Homo sapiens, UniProt P10635); experiment: Time dependent inhibition of CYP2D6 in human liver microsomes at 100 uM; format: ADME
Outline: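 Pooled human liver microsomes with CYP probe substrates. Time-dependent inhibition was assessed across CYP1A2, 2B6, 2C8, 2C9, 2C19 and 2D6, with test compound at 100 μM.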

Cynomolgus monkey = experiment: Plasma clearance in cynomolgus monkey at 1 mg/kg, iv administered as single dose; format: ADME, organism-based, Macaca fascicularis; conditions: in vivo
Cytochrome P450 1A2 = Cytochrome P450 1A2 (Homo sapiens, UniProt P05177); experiment: Time dependent inhibition of CYP1A2 in human liver microsomes at 100 uM; format: ADME; outline: as §1
Chain of Cytochrome P450 1A2 (P05177 whole entry): as the sequence (P05177 whole entry) above

Chain of Casein kinase I isoform gamma-2 (Homo sapiens) (P78368 whole entry, looked up, canonical isoform): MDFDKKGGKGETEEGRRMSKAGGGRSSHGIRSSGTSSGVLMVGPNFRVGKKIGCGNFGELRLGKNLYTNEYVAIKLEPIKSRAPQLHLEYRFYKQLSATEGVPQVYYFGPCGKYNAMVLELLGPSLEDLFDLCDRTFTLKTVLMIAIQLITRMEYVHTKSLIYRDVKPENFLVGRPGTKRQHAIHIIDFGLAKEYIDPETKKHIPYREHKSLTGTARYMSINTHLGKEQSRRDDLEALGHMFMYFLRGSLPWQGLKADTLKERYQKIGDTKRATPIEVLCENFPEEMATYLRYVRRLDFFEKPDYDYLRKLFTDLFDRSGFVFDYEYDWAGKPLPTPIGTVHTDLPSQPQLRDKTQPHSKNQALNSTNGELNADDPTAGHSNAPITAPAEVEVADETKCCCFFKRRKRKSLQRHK

**Q.** What does the source list for CC[C@@H]1[C@H](F)C(=O)N[C@@H]1COc1nccc2cc(C(N)=O)c(OC)cc12 [ZIMLOVISERTIB]?
**A.** half-life [1]: 0.6 h; inhibition [2]: > 50%; TDI (Cytochrome P450 2C19): Not Active; inhibition at 3 µM (CYP1A2): < 5%; TDI (Cytochrome P450 2C9): Not Active; Cp(f) (Plasma [3]): 2.1 nM; Vd [4]: 0.95 L/kg; half-life [5]: 4 h; clearance (Rattus norvegicus [6]): 56 mL/min/kg; inhibition (Rattus norvegicus [7]): Dose-dependent effect; TDI (Cytochrome P450 2B6): Not Active; inhibition [8]: > 50%; inhibition [9]: > 50%; inhibition [10]: > 70%; Cp(f) (Plasma [11]): 150 nM; inhibition [12]: > 50%; bioavailability [13]: 6.9%; inhibition [14]: > 70%; half-life [15]: 1.1 h; inhibition in vivo at 30 mg/kg (Rattus norvegicus [16]): 87%; fraction unbound [17]: 0.3; TDI (Cytochrome P450 2D6): Not Active; clearance (Cynomolgus monkey): 10 mL/min/kg; TDI (Cytochrome P450 1A2): Not Active
